# Measured values gathered from unrelated publications.
# Compare with care: the assays were run in different laboratories.
# Target: Cytochrome P450 2C9 (CYP2C9, Homo sapiens, UniProt P11712)
# Observed: enzyme activity
# Action: inhibitor
SMILES,assay,test system,setting,quantity,result
C=CC(=O)Nc1cc(Nc2nccc(Nc3cc(Cl)c(F)cc3C(C)(C)O)n2)c(OC)cc1N1CC[C@@H](N(C)C)C1,,"human, liver microsomes",10 µM,inhibition,< 20%
C=C[C@H]1C[N@@]2CC[C@H]1C[C@@H]2[C@@H](O)c1ccnc2ccc(OC)cc12,,"human, liver microsomes",10 µM,inhibition,15%
Cc1cccc(F)c1N1CCC(N2Cc3cn(CC(C)(F)F)nc3N(Cc3ccccc3C(F)(F)F)C2=O)CC1,,"human, liver microsomes",,IC50,> 10 µM
CC(=O)N1CCN(c2ccc(OCC3COC(Cn4ccnc4)(c4ccc(Cl)cc4Cl)O3)cc2)CC1 (stereo not shown),,"human, liver microsomes",1 µM,inhibition,24%
O=C(NS(=O)(=O)c1ccc(Br)s1)c1ccc(Cl)cc1Cl,,"human, liver microsomes",,Ki,0.1 µM
NC(=O)C1CCN(C(=O)Cc2ccc(N(CCCO)Cc3cnc4nc(N)nc(N)c4n3)cc2)CC1,luciferase,,10 µM,inhibition,-7.8%
O=C(N[C@H](Cc1c[nH]c2ccccc12)C(=O)Nc1ccncc1)c1ccc(-c2cc(F)ccc2F)cc1F,,"human, liver microsomes",1 µM,inhibition,92%
NC(=O)C1CCCN1C(=O)Cc1ccc(N(CCCO)Cc2cnc3nc(N)nc(N)c3n2)cc1 (stereo not shown),luciferase,,10 µM,inhibition,-3.91%
O=C(Nc1c2c(cc3c1CCC3)CCC2)NS(=O)(=O)/C=C/c1nccs1,,"human, liver microsomes","2 µM, pH 7.4",inhibition,21.4%
CC(=O)c1cccc(OCc2cc(C(=O)N(C)[C@@H](C)c3ccccn3)no2)c1,,"human, liver microsomes",,IC50,6.3 µM
CCc1cc(/C(C)=N/OCc2ccc(C3CCCCC3)c(C(F)(F)F)c2)ccc1CN1CC(C(=O)O)C1,,"human, liver microsomes","200 µM, 20 min",inhibition,43.2%
COC(=O)C1CCN(C(=O)c2cccc(NCc3cnc4nc(N)nc(N)c4n3)c2)CC1,luciferase,,10 µM,inhibition,-4.69%
CC1(CO)C(O[C@@H]2O[C@H](C(=O)O)[C@@H](O)[C@H](O)[C@H]2O)CC[C@@]2(C)C1CC[C@]1(C)C2CC=C2[C@H]3CC(C)(C)[C@H](O)[C@@H](O)[C@]3(CO)[C@H](O)C[C@]21C (stereo partly shown),mass spectrometry,"human, liver microsomes",,IC50,> 90 µg/mL
